{"data": "Measurements pooled from the literature", "observed": "tubulin polymerisation", "action": "inhibitor", "note": "Lines come from different studies, so protocols differ."}
{"SMILES": "COc1ccc(Sc2ccccc2)c(OC)c1OC", "test": "absorbance", "conditions": "pH 6.6", "IC50": "> 40 µM"}
{"SMILES": "COc1ccc(N(C)c2nc(C)nc3c2C[C@@H](C)C3)cc1 (racemic)", "test": "absorbance", "IC50": "1.9 µM"}
{"SMILES": "CCCOc1ccc(N(C)c2cc(C)nc3ccc(Cl)cc23)cc1", "IC50": "5.4 µM"}
{"SMILES": "COc1ccc(S(=O)(=O)c2ccccc2)c(OC)c1OC", "test": "absorbance", "conditions": "pH 6.6", "IC50": "> 40 µM"}
{"SMILES": "COc1cc2c(cc1O)CCN(Cc1cc(OC)c(OC)c(OC)c1)C2", "test": "absorbance", "IC50": "> 20 µM"}
{"SMILES": "COc1ccc(/C=C\\c2cc(OC)c(OC)c(OC)c2)cc1O", "test": "absorbance", "IC50": "1.4 µM"}
{"SMILES": "CCCOc1ccc(Nc2cc(C)nc3ccc(Cl)cc23)cc1", "IC50": "> 100 µM"}
{"SMILES": "COc1ccc(N(C)c2nc(C)nc3c2CCC3)cc1", "test": "absorbance", "IC50": "1.6 µM"}
{"SMILES": "COc1ccc(C(=O)c2cc3c(-c4ccccc4)c(O)ccc3o2)cc1", "test": "absorbance", "IC50": "2.8 µM"}
{"SMILES": "COc1ccc([S+]([O-])c2ccc(OC)c(OC)c2OC)cc1 (centres unmarked)", "test": "absorbance", "conditions": "pH 6.6", "IC50": "> 40 µM"}
{"SMILES": "COc1cc2c(cc1OS(N)(=O)=O)CCN(Cc1cc(OC)c(OC)c(OC)c1)C2", "test": "absorbance", "IC50": "> 20 µM"}
